Test results taken from ChEMBL document CHEMBL3526151, “Reversible disulfide formation of the glutamate carboxypeptidase II inhibitor E2072 results in prolonged systemic exposures in vivo” (Drug Metab Dispos, 2012).

Assays:
Format in all cases: ADME, organism-based
[1] = Clearance in Sprague-Dawley rat at 5 mg/kg, iv by LC-MS/MS analysis; set-up: dose 5 mg/kg, route intravenous; conditions: in vivo
Summary of the method: (§1)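 Male Sprague-Dawley rats (n = 5) given the homodisulfide intravenously at 5 mg/kg. Blood collected up to 7 days into heparin/NEM tubes. Plasma analyzed by LC-MS/MS for both monomer and dimer. Noncompartmental AUC, Cl and Vd calculated. Mean ± S.D.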

[2] = Volume of distribution in Sprague-Dawley rat at 5 mg/kg, iv by LC-MS/MS analysis; set-up: dose 5 mg/kg, route intravenous; conditions: in vivo
[3] = AUC(0 to infinity) in Sprague-Dawley rat at 5 mg/kg, iv by LC-MS/MS analysis; set-up: dose 5 mg/kg, route intravenous, time infinity; conditions: plasma; summary of the method: as §1
[4] = Elimination half life in Sprague-Dawley rat at 5 mg/kg, iv by LC-MS/MS analysis; set-up: dose 5 mg/kg, route intravenous; conditions: in vivo, read-out: beta t1/2 (converted)
Summary of the method: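 Male Sprague-Dawley rats received a single IV dose of either 10 mg/kg parent drug (n = 6) or 5 mg/kg homodisulfide (n = 5), in 50 mM HEPES-buffered saline, pH 7.4. Blood was collected into NEM-containing heparinized tubes for up to 7 days. Parent drug and homodisulfide in plasma were quantified by LC-MS/MS. Terminal t1/2β was calculated as 0.693/λz.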

[5] = Cmax in Sprague-Dawley rat at 5 mg/kg, iv by LC-MS/MS analysis; set-up: dose 5 mg/kg, route intravenous; conditions: in vivo; summary of the method: as §1
[6] = Tmax in Sprague-Dawley rat at 5 mg/kg, iv by LC-MS/MS analysis; set-up: dose 5 mg/kg, route intravenous; conditions: in vivo
[7] = AUC(0 to last) in Sprague-Dawley rat at 5 mg/kg, iv by LC-MS/MS analysis; set-up: time 0 - last, dose 5 mg/kg, route intravenous; conditions: plasma; summary of the method: as §1

clearance [1]: 1.5 mL/h/kg | Vd [2]: 209 L/kg | AUC(0-inf) [3]: 3540 µg·h/mL | half-life [4]: 101 h | Cmax [5]: 104 µg/mL | Tmax [6]: 6.6 min | AUC(0-t) [7]: 2490 µg·h/mL
SMILES: O=C(O)c1cccc(-c2cccc(CCSSCCc3cccc(-c4cccc(C(=O)O)c4)c3C(=O)O)c2C(=O)O)c1
